Laboratory results taken from ChEMBL document CHEMBL4024754, “Development of Potent, Protease-Resistant Agonists of the Parathyroid Hormone Receptor with Broad β Residue Distribution” (J Med Chem, 2017).
Activity calls are given as the source filed them. No cut-off for these calls is given here. Numbered stars: 1 amine (or outer) side, 2 acyl side, 3 side chain; on linkers, the order of the positions; unused ones are H or OH. Square brackets hold non-standard residues; d marks the D form. Peptide text beside a SMILES is read from it. * marks the point of attachment. NH(1S,2S-2-CONH2-cPent) = NC(=O)[C@H]1CCC[C@@H]1N*; ACPC(1S,2S) = N[C@H]1CCC[C@@H]1C(=O)*; X1 = O=C([C@H]1CCC[C@@H]1N[*:1])[*:2]; X2 = O=C([C@H]1CNC[C@@H]1N[*:1])[*:2]; Aib = CC(C)(N)C(=O)O

What was measured:
[1] = target: T1, Parathyroid hormone/parathyroid hormone-related peptide receptor (Homo sapiens) (UniProt Q03431); experiment: Agonist activity at human PTH1 receptor expressed in human GP2.3 cells assessed as induction of cAMP after 12 to 20 mins by luciferase reporter gene assay relative to PTH(1 to 34 residues)-NH2; format: functional, cell-based
T1 sequence (whole entry): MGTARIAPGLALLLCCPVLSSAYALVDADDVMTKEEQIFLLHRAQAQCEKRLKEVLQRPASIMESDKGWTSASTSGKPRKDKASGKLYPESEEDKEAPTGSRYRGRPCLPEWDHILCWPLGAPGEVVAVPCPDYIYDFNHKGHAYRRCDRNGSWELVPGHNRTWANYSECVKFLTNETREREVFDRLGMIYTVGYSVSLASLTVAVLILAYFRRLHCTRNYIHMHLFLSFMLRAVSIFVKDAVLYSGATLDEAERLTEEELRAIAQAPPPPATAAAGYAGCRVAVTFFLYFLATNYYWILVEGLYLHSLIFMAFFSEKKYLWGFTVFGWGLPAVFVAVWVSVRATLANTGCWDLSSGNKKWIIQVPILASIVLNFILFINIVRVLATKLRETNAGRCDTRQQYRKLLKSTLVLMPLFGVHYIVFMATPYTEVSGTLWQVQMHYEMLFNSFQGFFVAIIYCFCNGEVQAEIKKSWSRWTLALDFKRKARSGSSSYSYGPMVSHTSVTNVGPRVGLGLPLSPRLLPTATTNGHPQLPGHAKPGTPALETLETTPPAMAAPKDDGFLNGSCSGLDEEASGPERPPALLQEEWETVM

[2] = target: T1, Parathyroid hormone/parathyroid hormone-related peptide receptor (Homo sapiens); experiment: Agonist activity at extracellular domain truncate human PTH1 receptor expressed in GD5 cells assessed as induction of cAMP after 12 to 20 mins by luciferase reporter gene assay; format: functional, cell-based
How it was run: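 HEK293-derived lines stably expressing Glosensor cAMP reporter plus full-length human PTHR1 (GP2.3) or ECD-truncated PTHR1 (GD5). Confluent monolayers preincubated at room temperature in CO2-independent medium with 0.5 mM D-luciferin until baseline stable (30 min), then varied agonist concentrations added. Maximal luminescence (12−20 min) used for sigmoidal variable-slope fits.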

[3] = target: T2, Parathyroid hormone/parathyroid hormone-related peptide receptor (Homo sapiens, UniProt Q03431); experiment: Agonist activity at human PTH1 receptor expressed in human GP2.3 cells assessed as induction of cAMP after 12 to 20 mins by luciferase reporter gene assay; format: functional, cell-based; conditions: read-out: EC50
T2 sequence (Q03431 whole entry): T1 sequence (whole entry)

[4] = target: T1, Parathyroid hormone/parathyroid hormone-related peptide receptor (Homo sapiens); experiment: Displacement of [125I]-PTH(1 to 34 residues) from R0 state of human PTHR1 expressed in African green monkey COS7 cell membranes incubated for >1 hr in presence of GTPgammaS by gamma radiation method

fold change (FC) [1] | Activity [2] | EC50 [3] [nM] | inhibition [4] | Compound
3.7 | Active | 0.34 | – | CC[C@H](C)[C@H](NC(=O)[C@H](CCC(=O)O)NC(=O)[C@H](CO)NC(=O)[C@@H](NC(=O)[C@@H](N)CO)C(C)C)C(=O)N[C@H]1CCC[C@@H]1C(=O)N[C@@H](CC(C)C)C(=O)N[C@@H](CCSC)C(=O)N[C@@H](Cc1cnc[nH]1)C(=O)N[C@@H](CC(N)=O)C(=O)N[C@@H](CC(C)C)C(=O)NCC(=O)N[C@@H](CCCCN)C(=O)N[C@@H](Cc1cnc[nH]1)C(=O)N[C@@H](CC(C)C)C(=O)N[C@@H](CC(N)=O)C(=O)N[C@@H](CO)C(=O)N[C@@H](CCSC)C(=O)N[C@@H](CCC(=O)O)C(=O)N[C@@H](CCCNC(=N)N)C(=O)N[C@H](C(=O)N[C@@H](CCC(=O)O)C(=O)N[C@@H](Cc1c[nH]c2ccccc12)C(=O)N[C@@H](CC(C)C)C(=O)N[C@@H](CCCNC(=N)N)C(=O)N[C@@H](CCCCN)C(=O)N[C@@H](CCCCN)C(=O)N[C@@H](CC(C)C)C(=O)N[C@@H](CCC(N)=O)C(=O)N[C@@H](CC(=O)O)C(=O)N[C@H](C(=O)N[C@@H](Cc1cnc[nH]1)C(=O)N[C@@H](CC(N)=O)C(=O)N[C@@H](Cc1ccccc1)C(N)=O)C(C)C)C(C)C
5.3 | – | 0.36 | Active | CC[C@H](C)[C@H](NC(=O)[C@H]1CCC[C@@H]1NC(=O)[C@H](CCCCN)NC(=O)CNC(=O)[C@H](CCCCN)NC(=O)[C@H](CC(=O)O)NC(=O)[C@H](Cc1cnc[nH]1)NC(=O)[C@H](CC(C)C)NC(=O)[C@H]1CCC[C@@H]1NC(=O)[C@H](CCC(N)=O)NC(=O)[C@H]1CCC[C@@H]1NC(=O)[C@H](CCC(=O)O)NC(=O)[C@H](CO)NC(=O)[C@@H](NC(=O)[C@H]1CCC[C@@H]1N)C(C)C)C(=O)N[C@@H](CCC(N)=O)C(=O)N[C@@H](CC(=O)O)C(=O)N[C@H]1CCC[C@@H]1C(=O)N[C@@H](CCCNC(=N)N)C(=O)N[C@@H](CCCNC(=N)N)C(=O)N[C@@H](CCCNC(=N)N)C(=O)N[C@H]1CNC[C@@H]1C(=O)N[C@@H](CC(C)C)C(=O)N[C@@H](CC(C)C)C(=O)N[C@@H](CCC(=O)O)C(=O)N[C@H]1CNC[C@@H]1C(=O)N[C@@H](CC(C)C)C(=O)N[C@@H](CC(C)C)C(=O)NC(C)(C)C(=O)N[C@H]1CCC[C@@H]1C(=O)N[C@@H](CC(C)C)C(=O)N[C@@H](Cc1cnc[nH]1)C(=O)N[C@H](C(=O)N[C@H]1CCC[C@@H]1C(N)=O)[C@@H](C)O ({ACPC(1S,2S)}-VSE[X1]Q[X1]LHDKGK[X1]IQD[X1]RRR[X2]LLE[X2]LL[Aib][X1]LHT-{NH(1S,2S-2-CONH2-cPent)})
7.4 | – | 0.51 | Active | CC[C@H](C)[C@H](NC(=O)[C@H](CC(C)C)NC(=O)[C@H]1CNC[C@@H]1NC(=O)[C@H](Cc1cnc[nH]1)NC(=O)[C@H](CC(C)C)NC(=O)[C@H](Cc1ccccc1)NC(=O)[C@H]1CNC[C@@H]1NC(=O)[C@H](CCCNC(=N)N)NC(=O)[C@H](CCCNC(=N)N)NC(=O)[C@H](CCCNC(=N)N)NC(=O)[C@H]1CCC[C@@H]1NC(=O)[C@H](CC(=O)O)NC(=O)[C@H](CCC(N)=O)NC(=O)[C@@H](NC(=O)[C@H]1CCC[C@@H]1NC(=O)[C@H](CCCCN)NC(=O)CNC(=O)[C@H](CCCCN)NC(=O)[C@H](CC(=O)O)NC(=O)[C@H](Cc1cnc[nH]1)NC(=O)[C@H](CC(C)C)NC(=O)[C@H]1CCC[C@@H]1NC(=O)[C@H](CCC(N)=O)NC(=O)[C@H]1CCC[C@@H]1NC(=O)[C@H](CCC(=O)O)NC(=O)[C@H](CO)NC(=O)[C@@H](NC(=O)[C@H]1CCC[C@@H]1N)C(C)C)[C@@H](C)CC)C(=O)N[C@@H](C)C(=O)N[C@H]1CCC[C@@H]1C(=O)N[C@H](C(=O)N[C@@H](Cc1cnc[nH]1)C(=O)N[C@H](C(=O)N[C@H]1CCC[C@@H]1C(N)=O)[C@@H](C)O)[C@@H](C)CC ({ACPC(1S,2S)}-VSE[X1]Q[X1]LHDKGK[X1]IQD[X1]RRR[X2]FLH[X2]LIA[X1]IHT-{NH(1S,2S-2-CONH2-cPent)})
